Common to all, as to assay type: functional, cell-based
Assay [1] has as its system Jurkat. Kind of assay: Cytotoxicity against human Jurkat cells after 72 hrs by CellTitre-Glo luminescent cell viability assay. In outline:
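Jurkat grown in RPMI-1640 with 10% FBS and penicillin/streptomycin at 37 °C, 5% CO2. Cells seeded at 1000 per well, then given serially diluted compounds, with staurosporine as the positive control. Incubated 72 h in the dark, away from bright light. Viability read by CellTiter-Glo luminescence. IC50 obtained by regression of % viable cells against log concentration, 10 concentrations, triplicate experiments.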

In assay [2] the test system is MCF7. Kind of assay: Cytotoxicity against human MCF7 cells after 72 hrs by CellTitre-Glo luminescent cell viability assay. The note with it: MCF7, 72 h.
Assay [3] is described as follows: Cytotoxicity against human BGC823 cells after 72 hrs by CellTitre-Glo luminescent cell viability assay. The settings on record: BGC-823, 72 h.
The nature of assay [4]: Cytotoxicity against human KE-97 cells after 72 hrs by CellTitre-Glo luminescent cell viability assay. The settings on record: KE-97, 72 h.
In assay [5] the test system is Huh-7. As to the kind of experiment: Cytotoxicity against human HuH7 cells after 72 hrs by CellTitre-Glo luminescent cell viability assay. The note with it: Huh-7, 72 h.

pIC50: −log10 of the molar value.

On to `CN[C@@H]1C[C@H]2O[C@@](C)([C@@H]1OC)n1c3ccccc3c3c4c(c5c6ccccc6n2c5c31)C(=O)NC4` [STAUROSPORINE], for which, in assay [1], the pIC50 is 6.85.

For `CC1(C)CC[C@@]2(CC[C@]3(C)C(=CC[C@@H]4[C@@]5(C)C[C@@H](O)[C@H](O)[C@@](C)(COC(=O)/C=C\c6ccc(O)cc6)[C@@H]5CC[C@]43C)[C@H]2O)C1` (relative stereo), the pIC50 in assay [2], in assay [3], in assay [4], in assay [1] and in assay [5] was less than 5.00 each time.

In the case of `CC1(C)CC[C@]2(CC[C@]3(C)C(=CC[C@@H]4[C@@]5(C)C[C@@H](O)[C@H](O)[C@@](C)(CO)[C@@H]5CC[C@]43C)[C@H]2O)C1`, the pIC50 is 5.07 in assay [2]; less than 5.00 in assay [3]; less than 5.00 in assay [4]; less than 5.00 in assay [1]; less than 5.00 in assay [5].

Turning to `CC1(C)CC[C@@]2(CC[C@]3(C)C(=CC[C@@H]4[C@@]5(C)C[C@@H](O)[C@H](O)[C@@](C)(COC(=O)/C=C/c6ccc(O)cc6)[C@@H]5CC[C@]43C)[C@H]2O)C1`, the pIC50 in assay [2], in assay [3], in assay [4], in assay [1] and in assay [5] was less than 5.00 each time.

For `CC1(C)CC[C@@]2(CC[C@]3(C)C(=CC[C@@H]4[C@@]5(C)C[C@@H](O)[C@H](OC(=O)/C=C/c6ccc(O)c(O)c6)[C@@](C)(CO)[C@@H]5CC[C@]43C)[C@H]2O)C1` (relative stereo), the pIC50 is 5.34 in assay [2]; 5.12 in assay [3]; 5.52 in assay [4]; 5.41 in assay [1]; 5.72 in assay [5].

Regarding `COc1cc(/C=C/C(=O)OC[C@@]2(C)[C@@H]3CC[C@]4(C)[C@H](CC=C5[C@@H](O)[C@]6(CCC(C)(C)C6)CC[C@]54C)[C@@]3(C)C[C@@H](O)[C@@H]2O)ccc1O`, the negative logarithm of the IC50 (pIC50) in assay [2], in assay [3], in assay [4], in assay [1] and in assay [5] was less than 5.00 throughout.

With `COc1cc(/C=C\C(=O)OC[C@@]2(C)[C@@H]3CC[C@]4(C)[C@H](CC=C5[C@@H](O)[C@]6(CCC(C)(C)C6)CC[C@]54C)[C@@]3(C)C[C@@H](O)[C@@H]2O)ccc1O` (relative stereo), the pIC50 in assay [2], in assay [3], in assay [4], in assay [1] and in assay [5] was less than 5.00 each time.

Turning to `CC1(C)CC[C@@]2(CC[C@]3(C)C(=CC[C@@H]4[C@@]5(C)C[C@@H](O)[C@H](O)[C@@](C)(COC(=O)/C=C/c6ccc(O)c(O)c6)[C@@H]5CC[C@]43C)[C@H]2O)C1` (relative stereo), the pIC50 in assay [2] is 5.37; in assay [3], less than 5.00; in assay [4], less than 5.00; in assay [1] it was 5.01; in assay [5], 5.01.

For the compound `CC1(C)CC[C@]2(CC[C@]3(C)C(=CC[C@@H]4[C@@]5(C)C[C@@H](O)[C@H](OC(=O)/C=C/c6ccc(O)cc6)[C@@](C)(CO)[C@@H]5CC[C@]43C)[C@H]2O)C1`, the pIC50 in assay [2], in assay [3], in assay [4], in assay [1] and in assay [5] was less than 5.00 each time.

Consider `CC1(C)CC[C@]2(CC[C@]3(C)C(=CC[C@@H]4[C@@]5(C)C[C@@H](O)[C@H](OC(=O)/C=C\c6ccc(O)cc6)[C@@](C)(CO)[C@@H]5CC[C@]43C)[C@H]2O)C1`, for which the pIC50 in assay [2], in assay [3], in assay [4], in assay [1] and in assay [5] was less than 5.00 in each case.

Take `COc1cc(/C=C/C(=O)O[C@H]2[C@H](O)C[C@@]3(C)[C@@H](CC[C@]4(C)[C@@H]3CC=C3[C@@H](O)[C@@]5(CCC(C)(C)C5)CC[C@]34C)[C@]2(C)CO)ccc1O`: the pIC50 in assay [2], in assay [3], in assay [4], in assay [1] and in assay [5] was less than 5.00 each time.

As to `COc1cc(/C=C\C(=O)O[C@H]2[C@H](O)C[C@@]3(C)[C@@H](CC[C@]4(C)[C@@H]3CC=C3[C@@H](O)[C@@]5(CCC(C)(C)C5)CC[C@]34C)[C@]2(C)CO)ccc1O`, the pIC50 in assay [2], in assay [3], in assay [4], in assay [1] and in assay [5] was less than 5.00 in each case.
